Assay outcomes from PubChem BioAssay.
Most compounds without a hit are left out; they make up all but 3.4% or so of the library.
AF4-AF9 inh – MLL-AF4/AF9 protein interaction inhibition | P42568 | inhibition, % at 10 µM | AlphaScreen, biotin-AF4 peptide binding to FLAG-AF9 | 350,000 tested, 0.47% active | AID 651704;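 active = every replicate reaching a set inhibition limit, whatever the replicate mean, cut at about 25% in these data; inconclusive = mean inhibition reaches that limit but some replicates miss it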
E-sel inducer – E-selectin induction on HUVECs; activation, % at 7.58 µM; 260,000 tested, 0.37% active; HUVEC E-selectin immunofluorescence imaging; normalized: neutral wells 0, TNF-alpha wells 100;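 active = mean E-selectin-positive cell signal at least 10% of the positive control, reached in at least 60% of replicates, without over 20% cell loss; inconclusive = no rule given, readout overlaps actives, possibly toxicity-flagged; inactive = the rest, including those meeting only one limit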
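Test system – human umbilical vein endothelial cells (HUVEC), E-selectin induction · Input – 3,000 HUVEC seeded per well · Buffer or medium – EGM-2, gelatin · Compound dosing – single-point compound dose · Detection – immunofluorescence imaging · Measure – percent E-selectin-positive cells · Controls – TNF-alpha high, DMSO low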
SIRT5 block – inhibitors of human sirtuin-5 desuccinylase; Q9NXA8; Purified SirT5, succinyl-peptide AMC, trypsin-coupled fluorescence; inhibition, % at 15 µM; 330,000 tested, 1.1% active; in the data active = inhibition above about 15%; inconclusive = no clear call, values can overlap the other calls
rRNA inh HTS – inhibits bacterial ribosomal RNA function over humanized ribosomes. 350,000 tested, 1.6% active. GFP signal change (wild-type ribosome), % (no concentration beside the values). E. coli WT GFP vs humanized-ribosome RFP mutants, fluorescence, 24 h; active compounds read low; DMSO median 0, no signal -100;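 active = significant combined selectivity score with lowered wild-type GFP, culture density cut under 30%, mutant RFP and density less affected; inactive = any of these conditions unmet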
S100A4 inh HTS – inhibitors of human S100A4 binding to myosin IIA peptide. 360,000 tested, 0.14% active. inhibition, % at 10.7 µM. P26447. S100A4/TAMRA-MyoIIA peptide fluorescence polarization;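 active = mean inhibition of at least 70% across replicates, with every replicate also reaching that level; inconclusive = mean inhibition reaches 70% but some replicates fall short; inactive = mean inhibition below 70%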
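Material: S100A4 monomer protein / Buffer or medium: 50 mM HEPES pH 7.2, 10 mM CaCl2, 100 mM KCl / Times: 5 min incubation before reading / Benchmarks: neutral control DMSO, positive control TFP / Reagent: labelled myosin peptide probe, 5 nM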
ERAP1 HTS inh – inhibitors of human ERAP1 aminopeptidase | Q9NZ08 | recombinant ERAP1, Leu-AMC fluorescence, 60 min | inhibition, % at 10.7 µM | 340,000 tested, 0.15% active;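 active = mean replicate inhibition of at least 30%, or all replicates individually reaching that 30% level; inactive = mean below 30% and not every replicate reaching it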
AID977621 – wild-type E. coli growth inhibition versus H69 humanized strain – H69 mutant RFP, wild-type GFP, cherry-pick, dose response. 1,900 tested, under 10 active. AID 977621. shares compounds with rRNA inh HTS. activity change, negative = inhibition at 50 µM. fluorescence, 24 h;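 active = Wild-type ribosome reporter drop at least double the humanized mutant ribosome reporter drop, growth loss under a set limit; inconclusive = no clear call, values can overlap the other calls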;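 also: wild-type GFP and H69 mutant RFP strains grown together 50/50 in each well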
AID977628 – E. coli growth inhibition, wild-type GFP versus h24 humanized RFP strain, dose response, h24 mutant RFP vs wild-type GFP, cherry-pick. E. coli WT GFP strain growth, fluorescence, 24 h. shares compounds with rRNA inh HTS. 1,900 tested, under 10 active. activity change, negative = inhibition at 50 µM;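 active = compound lowering the normal-ribosome reporter at least twice as much as the humanized-ribosome reporter, growth loss under a set limit; inconclusive = no clear call, values can overlap the other calls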;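 also: wild-type GFP and h24 humanized RFP strains co-cultured 1 to 1 per well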
Hits are given with their value; i = inactive; ? = inconclusive; nt = not tested or not shown.

SMILES | AF4-AF9 inh | E-sel inducer | SIRT5 block | rRNA inh HTS | S100A4 inh HTS | ERAP1 HTS inh | AID977621 | AID977628
CC(C)Cn1c(N)c(C(=O)COC(=O)Cc2cccs2)c(=O)n(C)c1=O | i | i | i | nt | i | i | nt | nt
COc1ccc2c3c([nH]c2c1)[C@H](CO)N(C(=O)Nc1cccc(F)c1)CC31CCN(CC2CC2)CC1 | i | i | i | i | i | i | nt | nt
COc1cccc(CN2[C@@H](CO)[C@H](c3ccccc3)C23CN(Cc2ccccc2OC)C3)c1 | nt | nt | nt | i | nt | nt | nt | nt
COC(=O)C(CC#Cc1ccc2c(c1)[C@]1(C(=O)N2)[C@H](c2ccc(OCCO)cc2)N2[C@H](c3ccccc3)[C@H](c3ccccc3)OC(=O)[C@H]2[C@@H]1C(=O)Nc1nc2ccccc2s1)C(=O)OC | i | nt | i | nt | i | i | nt | nt
COc1ccc2c3c(n(C)c2c1)[C@H](CO)N(C(=O)C1CCC1)CC31CCN(Cc2cccc(F)c2)CC1 | ? | i | i | i | i | i | nt | nt
CCOC(=O)c1c(C)[nH]c(C)c1C(=O)COC(=O)C1CCCN1S(=O)(=O)c1ccccc1F (centres undefined) | nt | nt | i | nt | i | i | nt | nt
O=C(c1cccc2c1-c1ccccc1C2)N1CCCCC1 | nt | nt | i | -22 | i | i | i | ?
COc1ccc2c3c([nH]c2c1)[C@H](CO)N(Cc1ccc2c(c1)OCO2)CC31CN(C(=O)Nc2c(C)noc2C)C1 | i | i | i | i | i | i | nt | nt
COCCn1c(SCC(=O)Nc2ccccc2OC)nc2ccccc21 | i | i | i | -24 | i | i | i | ?
Cc1cc(NC(=O)CCCn2cc([N+](=O)[O-])cn2)n(Cc2ccc(F)cc2)n1 | i | i | i | -23 | i | i | i | ?
Cn1nccc1NC(=O)Nc1cccc(Br)c1 | nt | nt | i | i | i | i | nt | nt
COc1cccc(-c2ccc3n(c2=O)C[C@@H]2[C@@H](CO)[C@H](C(=O)NCC4CC4)N(C(C)=O)[C@H]32)c1 | i | i | i | i | i | i | nt | nt
O=C(Nc1cc(S(=O)(=O)N2CCCCC2)ccc1N1CCCCC1)C1CC1 | i | i | i | -20.1 | i | i | i | i
O=C(COC(=O)[C@@H]1CCCN1S(=O)(=O)c1ccccc1F)c1ccccc1 | i | i | i | -15.7 | i | i | i | ?
O=C(NCC[C@@H]1CC[C@@H](NC(=O)C2CCCCC2)[C@@H](CO)O1)c1ccc(F)cc1 | i | i | i | nt | i | i | nt | nt
COc1ccc(/C=C/C(=O)Nc2ccccc2C(=O)O)cc1OC | i | i | i | nt | i | i | nt | nt
COc1ccc(OC)c(-c2csc(NC(=O)C3COc4ccccc4O3)n2)c1 (centres undefined) | i | nt | i | -22.8 | i | i | i | nt
O=C(C[C@H]1CC[C@H]2[C@@H](COC[C@H](O)CN2Cc2ccccc2F)O1)N[C@@H]1CCN(Cc2ccccc2)C1 | i | i | i | i | i | i | nt | nt
O=C(N[C@H]1CC[C@@H](CCNC(=O)c2ccccc2F)O[C@H]1CO)c1ccc2c(c1)OCO2 | i | i | i | i | i | i | nt | nt
CN(C)S(=O)(=O)c1cccc(C(=O)OCC(=O)c2ccc3c(c2)NC(=O)CO3)c1 | i | nt | i | -26.5 | i | i | i | i
CCCC(=O)N(CCc1ccc(OC)cc1)Cc1nc2ccccc2c(=O)[nH]1 | i | nt | i | -21 | i | i | nt | i
CCCCCc1nnc(NC(=O)C2COc3ccccc3O2)s1 (centres undefined) | i | i | i | -20.0 | i | i | i | i
COc1ccc(NS(=O)(=O)c2cc(NC(=O)CNC(=O)c3cccc(OC)c3)ccc2C)cc1 | i | nt | i | -24.6 | i | i | i | nt
N#Cc1cccc(-c2ccc3c(c2)[C@@H]2[C@@H](CCN2S(=O)(=O)c2cccc(F)c2)[C@H](CO)N3)c1 | i | i | i | -19.1 | i | i | ? | nt
COc1ccccc1CN1Cc2ccccc2Oc2ccccc2S1(=O)=O | i | i | i | -27 | i | i | ? | nt
